Experimental data taken from ChEMBL document CHEMBL4382210, “Identification of novel benzothiopyranone compounds against Mycobacterium tuberculosis through scaffold morphing from benzothiazinones” (Eur J Med Chem, 2018).
In brackets after ≈: the same amount, converted by molar mass.

How the values were obtained:
[1] = Metabolic stability in CD-1 mouse liver microsomes assessed as parent compound remaining at 1 uM measured after 30 mins in presence of NADPH by LC-MS/MS analysis; assay type: ADME, Microsome; conditions: read-out: Stability
How it was run: (§1)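 Male CD-1 mouse or pooled human liver microsomes (1 mg/mL protein), compound at 1 µM, 37 °C. Reaction started with 1 mM NADPH and quenched with cold ACN/MeOH containing internal standard. Parent remaining measured by LC-MS/MS; the 30-min value is normalised to time zero.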

[2] = Metabolic stability in human liver microsomes assessed as parent compound remaining at 1 uM measured after 30 mins in presence of NADPH by LC-MS/MS analysis; assay type: ADME, Microsome; conditions: read-out: Stability; how it was run: as §1
[3] = Inhibition of Mycobacterium tuberculosis DprE1 expressed in Escherichia coli BL21(DE3) by fluorescence based assay
How it was run: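 Buffer: 50 mM Hepes pH 7.5, 100 mM NaCl, 1.5% DMSO, 100 µM Tween-20, 2 µM FAD, 50 µM resazurin. DprE1 (1 µM) with 1 mM FPR at 30 °C across inhibitor concentrations. Resorufin formation followed by fluorescence (ex 530/em 595 nm).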

Vero = experiment: Cytotoxicity against African green monkey Vero cells assessed as reduction in cell viability after 48 hrs by MTT assay; assay type: cell-based; conditions: Chlorocebus sabaeus
How it was run: (§2)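 Vero or HepG2 cells in RPMI1640 with 10% FBS at 37 °C, 5% CO2, seeded at 4×10^5 cells/mL. Threefold dilutions at 64–0.26 µg/mL final for 48 h. Cells then washed with HBSS, MTT added for 4 h, absorbance read at 492 nm. IC50 taken relative to untreated control.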

[4] = test system: Mycobacterium tuberculosis; experiment: Antimicrobial activity against Mycobacterium tuberculosis H37Rv after 7 days by MABA; assay type: functional; conditions: 168 h
How it was run: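 Strain H37Rv or clinical isolates grown to late log phase in 7H9-ADC-TG, washed, resuspended in PBS, filtered (8 µm) and frozen. On day 7 Tween 80 and alamar blue added, read 16–24 h later (ex 530/em 590). MIC = lowest concentration giving ≥90% fluorescence reduction versus bacterium-only controls.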

[5] = Selectivity index, ratio of IC50 for human HepG2 cells to MIC=>90 for Mycobacterium tuberculosis H37Rv; assay type: toxicity; conditions: read-out: Selectivity Index
HepG2 = experiment: Cytotoxicity against human HepG2 cells assessed as reduction in cell viability after 48 hrs by MTT assay; assay type: cell-based; conditions: HepG2, 48 h; how it was run: as §2
[6] = test system: Mycobacterium tuberculosis; experiment: Antimicrobial activity against Mycobacterium tuberculosis H37Rv infected in BALB/C mouse assessed as bacterial burden in mouse lung at 25 mg/kg, po administered via gavage treated 5 times per week for 3 weeks starting from day 10 post infection (reference value: 7.102 +/- 0.152 log10CFU); assay type: functional
[7] = Half life in CD-1 mouse hepatocytes assessed per million cells at 1 uM incubated up to 120 mins by LC-MS/MS analysis; assay type: ADME, cell-based, Hepatocyte
How it was run: (§3)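 Pooled male CD-1 mouse or pooled human hepatocytes at 1 million cells/mL final, compound at 1 µM. Incubated at 37 °C in a CO2 incubator with shaking (~100 rpm). Samples taken at 0, 15, 30, 60, 90 and 120 min and quenched with cold ACN/MeOH containing internal standard. Parent compound remaining measured by LC-MS/MS.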

[8] = Intrinsic clearance in human hepatocytes assessed per million cells at 1 uM incubated up to 120 mins by LC-MS/MS analysis; assay type: ADME, cell-based, Hepatocyte; conditions: read-out: CLH; how it was run: as §3
[9] = Half life in human hepatocytes assessed per million cells at 1 uM incubated up to 120 mins by LC-MS/MS analysis; assay type: ADME, cell-based, Hepatocyte; how it was run: as §3
[10] = Intrinsic clearance in CD-1 mouse hepatocytes assessed per million cells at 1 uM incubated up to 120 mins by LC-MS/MS analysis; assay type: ADME, cell-based, Hepatocyte; conditions: read-out: CLH; how it was run: as §3

| Structure (SMILES) | IC50 (Vero) [µg/mL] | MIC90 [4] [µg/mL] | also measured |
| --- | --- | --- | --- |
| CC1COC2(CCN(c3cc(=O)c4cc(C(F)(F)F)cc([N+](=O)[O-])c4s3)CC2)O1 (configuration not stated) | > 64 | 0.03 (≈ 0.0697 µM) | remaining at 0.5 h, 1 µM [1]: 47.4%; remaining at 0.5 h, 1 µM [2]: 82.8%; IC50 [3]: 630 nM |
| O=c1cc(NCc2cccc(F)c2)sc2c([N+](=O)[O-])cc(C(F)(F)F)cc12 | > 64 | 0.118 (≈ 0.296 µM) |  |
| O=c1nc(NC2CCCCC2)oc2c([N+](=O)[O-])cc(C(F)(F)F)cc12 | 5.39 (≈ 15.1 µM) | 0.118 (≈ 0.33 µM) |  |
| O=c1nc(NCc2cccc(F)c2)oc2c([N+](=O)[O-])cc(C(F)(F)F)cc12 | > 64 | > 32 |  |
| COc1ccc(CNc2cc(=O)c3cc(C(F)(F)F)cc([N+](=O)[O-])c3s2)cc1OC | > 64 | 0.902 (≈ 2.05 µM) |  |
| CC1COC2(CCN(c3cc(=O)c4cc(C(F)(F)F)cc([N+](=O)[O-])c4o3)CC2)O1 (configuration not stated) | 18.9 (≈ 45.5 µM) | < 0.016 |  |
| O=c1cc(NCc2ccc(F)cc2)sc2c([N+](=O)[O-])cc(C(F)(F)F)cc12 | > 64 | 0.206 (≈ 0.517 µM) |  |
| O=c1nc(NCc2ccc3c(c2)OCCO3)oc2c([N+](=O)[O-])cc(C(F)(F)F)cc12 | 25.3 (≈ 59.7 µM) | 0.03 (≈ 0.0709 µM) |  |
| O=c1cc(N2CCN(Cc3ccccc3)CC2)sc2c([N+](=O)[O-])cc(C(F)(F)F)cc12 | > 64 | 0.03 (≈ 0.0667 µM) | remaining at 0.5 h, 1 µM [1]: 60.5%; remaining at 0.5 h, 1 µM [2]: 87.6%; selectivity ratio [5]: > 2130; IC50 (HepG2): > 64 µg/mL; IC50 [3]: 1330 nM |
| O=c1nc(Nc2ccccc2)oc2c([N+](=O)[O-])cc(C(F)(F)F)cc12 | 37.9 (≈ 108 µM) | 30.6 (≈ 87.3 µM) |  |
| O=c1cc(N2CCN(c3nccs3)CC2)sc2c([N+](=O)[O-])cc(C(F)(F)F)cc12 | > 64 | 0.054 (≈ 0.122 µM) |  |
| O=c1cc(N2CCN(CC3CCCCC3)CC2)oc2c([N+](=O)[O-])cc(C(F)(F)F)cc12 | 10.6 (≈ 24.1 µM) | 0.116 (≈ 0.264 µM) |  |
| CC1CN(c2cc(=O)c3cc(C(F)(F)F)cc([N+](=O)[O-])c3s2)CCN1Cc1ccccc1 (configuration not stated) | > 64 | < 0.016 | remaining at 0.5 h, 1 µM [1]: 54.5%; remaining at 0.5 h, 1 µM [2]: 76.7% |
| CC1COC2(CCN(c3nc(=O)c4cc(C(F)(F)F)cc([N+](=O)[O-])c4o3)CC2)O1 (configuration not stated) | 9.21 (≈ 22.2 µM) | < 0.016 |  |
| O=c1cc(NC2CCCCC2)sc2c([N+](=O)[O-])cc(C(F)(F)F)cc12 | > 64 | 1.53 (≈ 4.1 µM) |  |
| CN(Cc1ccc2c(c1)OCCO2)c1cc(=O)c2cc(C(F)(F)F)cc([N+](=O)[O-])c2s1 | > 64 | < 0.016 | remaining at 0.5 h, 1 µM [1]: 6.46%; remaining at 0.5 h, 1 µM [2]: 44.9% |
| O=c1cc(Nc2ccccc2)sc2c([N+](=O)[O-])cc(C(F)(F)F)cc12 | > 64 | > 32 |  |
| CC1CN(c2nc(=O)c3cc(C(F)(F)F)cc([N+](=O)[O-])c3o2)CCN1CC1CCCCC1 (configuration not stated) | 10.9 (≈ 23.9 µM) | < 0.016 |  |
| O=c1nc(NCC2CCCCC2)oc2c([N+](=O)[O-])cc(C(F)(F)F)cc12 | 29.7 (≈ 80.1 µM) | 0.05 (≈ 0.135 µM) |  |
| CN(Cc1ccc2c(c1)OCCO2)c1cc(=O)c2cc(C(F)(F)F)cc([N+](=O)[O-])c2o1 | 29.4 (≈ 67.4 µM) | < 0.016 |  |
| O=c1cc(NCC2CCCCC2)sc2c([N+](=O)[O-])cc(C(F)(F)F)cc12 | > 64 | 0.402 (≈ 1.04 µM) |  |
| O=c1nc(N2CCN(Cc3ccccc3)CC2)oc2c([N+](=O)[O-])cc(C(F)(F)F)cc12 | 33.5 (≈ 77.1 µM) | 3.93 (≈ 9.05 µM) |  |

| Structure (SMILES) | IC50 (Vero) [µg/mL] | MIC90 [4] [µg/mL] | also measured |
| --- | --- | --- | --- |
| O=c1nc(N2CCN(c3nccs3)CC2)oc2c([N+](=O)[O-])cc(C(F)(F)F)cc12 |  | 4 (≈ 9.36 µM) |  |
| COc1ccc(CN(C)c2cc(=O)c3cc(C(F)(F)F)cc([N+](=O)[O-])c3s2)cc1OC | > 64 | < 0.016 |  |
| COc1ccc(CNc2nc(=O)c3cc(C(F)(F)F)cc([N+](=O)[O-])c3o2)cc1OC | 29.2 (≈ 68.7 µM) | 0.226 (≈ 0.531 µM) |  |
| CN(Cc1ccccc1)c1nc(=O)c2cc(C(F)(F)F)cc([N+](=O)[O-])c2o1 | 3.84 (≈ 10.1 µM) | 0.031 (≈ 0.0817 µM) |  |
| O=c1cc(NCc2ccccc2)sc2c([N+](=O)[O-])cc(C(F)(F)F)cc12 | > 64 | > 32 |  |
| COc1ccc(CN(C)c2nc(=O)c3cc(C(F)(F)F)cc([N+](=O)[O-])c3o2)cc1OC | 9.46 (≈ 21.5 µM) | 0.057 (≈ 0.13 µM) |  |
| O=c1nc(N2CCN(CC3CCCCC3)CC2)oc2c([N+](=O)[O-])cc(C(F)(F)F)cc12 | 52.1 (≈ 118 µM) | 0.159 (≈ 0.361 µM) |  |
| CC1CN(c2cc(=O)c3cc(C(F)(F)F)cc([N+](=O)[O-])c3s2)CCN1CC1CCCCC1 (configuration not stated) | > 64 | < 0.016 | remaining at 0.5 h, 1 µM [1]: 59.9%; remaining at 0.5 h, 1 µM [2]: 62.7% |
| O=C1CN(c2cc(=O)c3cc(C(F)(F)F)cc([N+](=O)[O-])c3s2)CCN1CC1CCCCC1 | > 64 | < 0.016 | remaining at 0.5 h, 1 µM [1]: 7.38%; remaining at 0.5 h, 1 µM [2]: 86.6% |
| O=C1CN(c2nc(=O)c3cc(C(F)(F)F)cc([N+](=O)[O-])c3o2)CCN1CC1CCCCC1 | 25.4 (≈ 55.9 µM) | 6.28 (≈ 13.8 µM) |  |
| O=c1nc(NCc2ccc(F)cc2)oc2c([N+](=O)[O-])cc(C(F)(F)F)cc12 | > 64 | 7.22 (≈ 18.8 µM) |  |
| O=c1nc(NCc2ccccc2)oc2c([N+](=O)[O-])cc(C(F)(F)F)cc12 | 25.4 (≈ 69.4 µM) | 30.5 (≈ 83.6 µM) |  |
| O=C1CN(c2cc(=O)c3cc(C(F)(F)F)cc([N+](=O)[O-])c3o2)CCN1CC1CCCCC1 | 9.73 (≈ 21.5 µM) | 0.091 (≈ 0.201 µM) |  |
| CN(Cc1ccccc1)c1cc(=O)c2cc(C(F)(F)F)cc([N+](=O)[O-])c2s1 | > 64 | < 0.016 | remaining at 0.5 h, 1 µM [1]: 13%; remaining at 0.5 h, 1 µM [2]: 11.6% |
| CN(Cc1ccc2c(c1)OCCO2)c1nc(=O)c2cc(C(F)(F)F)cc([N+](=O)[O-])c2o1 | 9.27 (≈ 21.2 µM) | < 0.016 |  |
| CC1CN(c2nc(=O)c3cc(C(F)(F)F)cc([N+](=O)[O-])c3o2)CCN1Cc1ccccc1 (configuration not stated) | 15.6 (≈ 34.8 µM) | < 0.016 |  |
| O=c1cc(NCc2ccc3c(c2)OCCO3)sc2c([N+](=O)[O-])cc(C(F)(F)F)cc12 | > 64 | 0.03 (≈ 0.0684 µM) |  |
| C[C@H]1COC2(CCN(c3nc(=O)c4cc(C(F)(F)F)cc([N+](=O)[O-])c4s3)CC2)O1 [BTZ-043] | > 64 | < 0.016 | IC50 [3]: 1030 nM |
| NNC(=O)c1ccncc1 [ISONIAZID] |  | 0.035 (≈ 0.255 µM) | Activity [6]: 1.929 log10CFU |
| O=c1nc(N2CCN(CC3CCCCC3)CC2)sc2c([N+](=O)[O-])cc(C(F)(F)F)cc12 [MACOZINONE] | > 64 | < 0.016 | remaining at 0.5 h, 1 µM [1]: 63.9%; remaining at 0.5 h, 1 µM [2]: 58.7%; half-life at 1 µM [7]: 165 min; hepatocyte CLint at 1 µM [8]: 14.5 µL/min/1e6 cells; selectivity ratio [5]: > 1190; half-life at 1 µM [9]: 47.8 min; IC50 (HepG2): 19 µg/mL (≈ 41.6 µM); IC50 [3]: 200 nM; hepatocyte CLint at 1 µM [10]: 4.2 µL/min/1e6 cells |
| CO[C@H]1/C=C/O[C@@]2(C)Oc3c(C)c(O)c4c(O)c(c(/C=N/N5CCN(C)CC5)c(O)c4c3C2=O)NC(=O)/C(C)=C\C=C\[C@H](C)[C@H](O)[C@@H](C)[C@@H](O)[C@@H](C)[C@H](OC(C)=O)[C@@H]1C [RIFAMPIN] |  | 0.096 (≈ 0.117 µM) |  |
